Results: ChEMBL document CHEMBL1123654, “Synthesis of N-(3,6-dihydro-1(2H)-pyridinyl)benzamides with hyperglycemic-hypoglycemic activity” (J Med Chem, 1987)

Experiments:
[1] = test system: Rattus norvegicus; experiment: Hyperglycemic activity and change in blood glucose concentration was reported 4 hours after administration (100 mg/Kg perorally); format: functional
Procedure, shortened: (§1)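 Overnight-fasted rats dosed orally at 100 mg/kg as a suspension in 1% tragacanth in distilled water. Tail capillary blood sampled at 0, 2 and 4 h after dosing. Serum glucose measured by spectrophotometry of enzymatically produced NADH2. Change is expressed relative to time zero as mean ± SEM of four animals; plus means a rise, minus a fall; p<0.05 marks significance.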

[2] = Partition coefficient (logP); format: physicochemical; settings: octanol/water
Procedure, shortened: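 Partition coefficient calculated as P = C(octanol)/C(H2O), using the method of Fujita et al.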

[3] = test system: Rattus norvegicus; experiment: Hyperglycemic activity and change in blood glucose concentration was reported 2 hours after administration of 100 mg/Kg perorally.; format: functional; procedure, shortened: as §1
[4] = test system: Rattus norvegicus; experiment: Hyperglycemic activity and change in blood glucose concentration was reported 4 hours after administration of 100 mg/Kg perorally; format: functional; procedure, shortened: as §1
[5] = test system: Rattus norvegicus; experiment: Hyperglycemic activity and change in blood glucose concentration was reported 2 hours after administration of 100 mg/Kg perorally; format: functional; procedure, shortened: as §1

| Structure (SMILES) | Change [1] | logP [2] | Change [3] | Change [4] | Change [5] |
| --- | --- | --- | --- | --- | --- |
| O=C(NN1CCC=C(F)C1)c1ccccc1 | 42% | 1.27 | 64% | – | – |
| COC(=O)CCC1=CCN(NC(=O)c2ccccc2)CC1 | -9% | 0.949 | -9% | – | – |
| COC(=O)CCC1=CCCN(NC(=O)c2ccccc2)C1 | 6% | 0.74 | -2% | – | – |
| CC1=CCN(NC(=O)c2ccccc2)CC1 | 43% | 1.2 | 48% | – | – |
| CC(=O)OCCCC1=CCN(NC(=O)c2ccccc2)CC1 | 3% | 1.52 | 2% | – | – |
| O=C(NN1CCC=CC1=O)c1ccccc1 | 4% | 1.17 | 1% | – | – |
| CC(O)C1=CCN(NC(=O)c2ccccc2)CC1 (stereo unspecified) | -5% | 0.0414 | -10% | – | – |
| O=C(NN1CC=CCC1)c1ccccc1 | 50% | – | 78% | – | – |
| O=C(NN1CC=C(CCCO)CC1)c1ccccc1 | -6% | 1.22 | 4% | – | – |
| O=C(O)CCC1=CCN(NC(=O)c2ccccc2)CC1 | 7% | 1 | -4% | – | – |
| CC(O)C1=CCCN(NC(=O)c2ccccc2)C1 (stereo unspecified) | -16% | 0.447 | -8% | – | – |
| CC1CC=CCN1NC(=O)c1ccccc1 (stereo unspecified) | 16% | 0.699 | 12% | – | – |
| CC1=C(C)CN(NC(=O)c2ccccc2)CC1 | 20% | 1.35 | 27% | – | – |
| COCCCC1=CCCN(NC(=O)c2ccccc2)C1 | -11% | 0.908 | -10% | – | – |
| CC(=O)C1=CCCN(NC(=O)c2ccccc2)C1 | -17% | -0.0969 | -5% | – | – |
| COC1=CCN(NC(=O)c2ccccc2)CC1 | – | 1.16 | – | 7% | 5% |
| O=C(NN1CCC=C(CCCO)C1)c1ccccc1 | -6% | 1.12 | -2% | – | – |
| O=C(NN1CC=C(CO)CC1)c1ccccc1 | -14% | 0.643 | -10% | – | – |
| CC1=CCCN(NC(=O)c2ccccc2)C1 | 116% | 1.37 | 124% | – | – |
| COC1=CCCN(NC(=O)c2ccccc2)C1 | -9% | 1.62 | – | – | -7% |
| CC(=O)OCCCC1=CCCN(NC(=O)c2ccccc2)C1 | 7% | 1.49 | -8% | – | – |
| CC(=O)C1=CCN(NC(=O)c2ccccc2)CC1 | -19% | 0.38 | -12% | – | – |
| O=C(O)CCC1=CCCN(NC(=O)c2ccccc2)C1 | -4% | 1.18 | -14% | – | – |
| COCCCC1=CCN(NC(=O)c2ccccc2)CC1 | -9% | 1.49 | 1% | – | – |
| C=C1C=CCN(NC(=O)c2ccccc2)C1 | 4% | 1.37 | – | – | 5% |
| CCCNC(=O)NS(=O)(=O)c1ccc(Cl)cc1 [CHLORPROPAMIDE] | -38% | – | – | – | -42% |
